Measured values from ChEMBL document CHEMBL4308845, “Allosteric Activation of Striatal-Enriched Protein Tyrosine Phosphatase (STEP, PTPN5) by a Fragment-like Molecule” (J Med Chem, 2019).
Activity calls are given as the source filed them. The calls are words filed in the database; no cut-off is given here.

Tests used:
Homo sapiens [1] = species: Homo sapiens; assay: Binding affinity to human STEP46 (197 to 565 residues) expressed in Escherichia coli BL21(DE3) at 250 uM by STD-NMR method
Method in brief: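 Saturation was 3 s Gaussian pulse train, on-resonance −0.2 ppm, off-resonance 60 ppm. A 30 ms spin-lock suppressed protein signal, and the difference spectrum was taken.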

Homo sapiens [2] = species: Homo sapiens; assay: Binding affinity to human STEP46 (197 to 565 residues) expressed in Escherichia coli BL21(DE3) by MST method
Homo sapiens [3] = species: Homo sapiens; assay: Binding affinity to human STEP46 (197 to 565 residues) expressed in Escherichia coli BL21(DE3) at 500 uM by SYPRO Orange dye based DSF
Method in brief: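 Final mix was 5 μM STEP46, 25× SYPRO Orange, 500 μM fragment, 1% DMSO in 20 mM HEPES pH 7.5, 50 mM NaCl, 1 mM TCEP, in duplicate. Samples were heated 25→95 °C at 1 °C/min, read every 0.5 °C. Tm was taken from the first-derivative minimum. ΔTm ≥0.5 °C versus DMSO counted as a hit.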

[4] = biological target: T1, Tyrosine-protein phosphatase non-receptor type 5 (Homo sapiens) (UniProt P54829); assay: Binding affinity to human 15N-labeled STEP PTP domain (281 to 563 residues) expressed in Escherichia coli OD2 assessed as induction of chemical perturbation at 500 uM by 1H,15N TROSY NMR spectral analysis
T1 sequence (whole entry): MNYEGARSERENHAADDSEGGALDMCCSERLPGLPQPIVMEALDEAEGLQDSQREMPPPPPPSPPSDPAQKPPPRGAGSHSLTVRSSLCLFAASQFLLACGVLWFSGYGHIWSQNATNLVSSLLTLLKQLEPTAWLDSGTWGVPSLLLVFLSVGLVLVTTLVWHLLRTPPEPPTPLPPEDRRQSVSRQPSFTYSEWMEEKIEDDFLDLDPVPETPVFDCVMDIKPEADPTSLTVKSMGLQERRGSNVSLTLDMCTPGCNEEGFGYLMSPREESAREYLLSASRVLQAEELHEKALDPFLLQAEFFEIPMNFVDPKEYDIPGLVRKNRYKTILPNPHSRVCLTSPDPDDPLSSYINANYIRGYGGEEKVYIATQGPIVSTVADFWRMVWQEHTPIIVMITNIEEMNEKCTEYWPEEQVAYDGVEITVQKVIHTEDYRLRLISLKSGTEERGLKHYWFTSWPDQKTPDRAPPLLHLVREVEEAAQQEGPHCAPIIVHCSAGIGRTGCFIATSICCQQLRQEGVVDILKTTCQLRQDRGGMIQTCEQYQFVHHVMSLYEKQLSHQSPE
Method in brief: (§1)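 40 μM 15N-labelled STEP PTP domain in 20 mM Tris-d11, 100 mM NaCl, 1 mM TCEP, pH 7.4, 8% D2O, 1% DMSO-d6, 298 K. TROSY spectra used 192 transients and 64 indirect points. Binders were called by manual comparison with the protein-only reference spectrum.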

[5] = biological target: Tyrosine-protein phosphatase non-receptor type 5 (Homo sapiens) (UniProt P54829); assay: Binding affinity to human 15N-labeled STEP PTP domain (281 to 563 residues) expressed in Escherichia coli OD2 assessed as induction of chemical perturbation at 2 mM by 1H,15N TROSY NMR spectral analysis; method in brief: as §1
[6] = compound: N=C(N)Nc1cc(C2CCNCC2)cc(C(F)(F)F)c1; assay: Activation of human STEP PTP domain (281 to 563 residues) expressed in Escherichia coli BL21(DE3) assessed as Km for substrate at 500 uM using pFyn peptide substrate after 60 mins by RapidFire MS/MS assay (reference value: 60.8 +/- 7.9 uM)
[7] = compound: N=C(N)Nc1cc(C2CCNCC2)cc(C(F)(F)F)c1; assay: Activation of human STEP PTP domain (281 to 563 residues) expressed in Escherichia coli BL21(DE3) assessed as Kcat at 500 uM using pFyn peptide substrate after 60 mins by RapidFire MS/MS assay (reference value: 0.024 +/- 0.002 /s)

CC(N)Cc1cc(O)cc(C(F)(F)F)c1 (stereo not given)
Activity (Homo sapiens [1]): Active | Activity (Homo sapiens [2]): Active | Activity (Homo sapiens [3]): Active | Activity [4]: > 5 mM

CC(N)Cc1cc(N)cc(C(F)(F)F)c1 (stereo not given)
Activity [4]: inactive

SODIUM ORTHOVANAD
Activity [5]: Active

CC(N)Cc1cccc(C(F)(F)F)c1 (stereo not given)
Activity [4]: inactive

N=C(N)Nc1cccc(C(F)(F)F)c1
Activity [4]: Active

B1: Tyrosine-protein phosphatase non-receptor type 5 (Homo sapiens), P54829 (protein)
chain: T1 sequence (whole entry)
Km [6]: 65.4 µM | kcat [7]: 0.042 s⁻¹
